Assay results taken from ChEMBL document CHEMBL2384906, “Biological activity, design, synthesis and structure activity relationship of some novel derivatives of curcumin containing sulfonamides” (Eur J Med Chem, 2013).
Values after ≈ are worked out from the molar mass of the structure shown. Active and inactive are the calls of the source. No cut-off for these calls is given here.

Experiments:
[1] = system: Salmonella typhi; assay: Antimicrobial activity against Salmonella typhi ATCC 23564 after 24 hrs by broth micro serial dilution method; assay type: functional, Salmonella enterica subsp. enterica serovar Typhi; conditions: Salmonella enterica, ATCC 23564, 24 h
[2] = system: Aspergillus flavus; assay: Antifungal activity against Aspergillus flavus MTCC 1021 after 48 hrs; assay type: functional
[3] = system: QG-56; assay: Cytotoxicity against human QG56 cells after 24 hrs by MTT assay; assay type: functional, cell-based
Outline: (§1)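 The MTT assay seeded 5 × 10⁴ cells per well and grew them 24 h in RPMI 1640 with compound at 2.5–200 µM. Medium without cells was the blank and adriamycin the positive control. MTT was added for 4 h at 37 °C, formazan was solubilised, and absorbance was read at 570 nm. IC50 is the concentration that cuts viability 50% against untreated cells.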

[4] = system: Aspergillus niger; assay: Antifungal activity against Aspergillus niger MTCC 1108 after 48 hrs; assay type: functional; conditions: MTCC 1108, 48 h
[5] = system: Salmonella typhi; assay: Antimicrobial activity against Salmonella typhi ATCC 23564 assessed as diameter of inhibition zone at 80 uM after 24 hrs by Kirby -Baur disc diffusion method; assay type: functional, Salmonella enterica subsp. enterica serovar Typhi; conditions: Salmonella enterica, ATCC 23564, 24 h; read-out: DIZ
[6] = system: Mus musculus; assay: Antiinflammatory activity in mouse assessed as inhibition of carrageenan-induced increase in paw volume at 200 mg/kg administered 1 hr prior to carrageenan challenge measured after 3 hrs relative to control; assay type: functional
Outline: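 Mice were fasted 2 h and placed in groups of five. Controls received saline i.p. Phenylbutazone was given at 100 mg/kg i.p., curcumin at 200 mg/kg i.p., and derivatives at 200 mg/kg. After 1 h, 0.1 mL of 1% carrageenan in saline was injected subplantar into the right hind paw. Paw volume was followed by plethysmometer for 3 h, and % inhibition was calculated as (Vc − Vt)/Vc × 100.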

[7] = system: Curvularia lunata; assay: Antifungal activity against Curvularia lunata MTCC 581 assessed as zone of inhibition at 40 uM after 48 hrs by disc diffusion method; assay type: functional
Outline: (§2)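 Spores from 4-day potato dextrose agar cultures, suspended in sterile water at 1.5 × 10⁵ CFU/mL. 0.2 mL was spread on potato dextrose agar. 5 mm filter-paper discs soaked with test compound were laid on the lawn. Incubation was 48 h at 28 °C, then the inhibition zone was measured in mm. Fluconazole was the positive control and acetone the negative control.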

[8] = system: Aspergillus flavus; assay: Antifungal activity against Aspergillus flavus MTCC 1021 assessed as zone of inhibition at 80 uM after 48 hrs by disc diffusion method; assay type: functional; outline: as §2
[9] = system: Escherichia coli; assay: Antimicrobial activity against Escherichia coli ATCC 35218 assessed as diameter of inhibition zone at 40 uM after 24 hrs by Kirby -Baur disc diffusion method; assay type: functional; conditions: ATCC 35218, 24 h, read-out: DIZ
Outline: (§3)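 Kirby-Bauer disc diffusion was used. Acetone stocks (160 µM) were serially doubled down to 80, 40 and 20 µM. 4 µL of each went onto 5 mm sterile paper discs, which were dried 30 min at 50 °C. Inoculum was 1.5 × 10⁸ CFU/mL diluted to 3 × 10² CFU/mL, and 50 µL was spread on Mueller-Hinton agar. After 24 h at 37 °C the inhibition-zone diameter was measured. Ciprofloxacin served as positive control.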

[10] = system: Staphylococcus aureus; assay: Antimicrobial activity against Staphylococcus aureus ATCC 11632 assessed as diameter of inhibition zone at 40 uM after 24 hrs by Kirby -Baur disc diffusion method; assay type: functional; outline: as §3
[11] = system: Pseudomonas aeruginosa; assay: Antimicrobial activity against Pseudomonas aeruginosa ATCC 15499 assessed as diameter of inhibition zone at 20 uM after 24 hrs by Kirby -Baur disc diffusion method; assay type: functional; conditions: ATCC 15499, 24 h, read-out: DIZ; outline: as §3
[12] = system: Aspergillus niger; assay: Antifungal activity against Aspergillus niger MTCC 1108 assessed as zone of inhibition at 20 uM after 48 hrs by disc diffusion method; assay type: functional; outline: as §2
[13] = system: Escherichia coli; assay: Antimicrobial activity against Escherichia coli ATCC 35218 after 24 hrs by broth micro serial dilution method; assay type: functional; conditions: ATCC 35218, 24 h
Outline: (§4)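 This was broth microdilution in autoclaved Mueller-Hinton broth. 150 µL of compound per well was serially diluted […], and 50 µL of test organism was added. Plates were incubated 24 h at 37 °C and optical density was read.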

[14] = system: Pseudomonas aeruginosa; assay: Antimicrobial activity against Pseudomonas aeruginosa ATCC 15499 assessed as diameter of inhibition zone at 40 uM after 24 hrs by Kirby -Baur disc diffusion method; assay type: functional; conditions: ATCC 15499, 24 h, read-out: DIZ; outline: as §3
[15] = system: Trichoderma viride; assay: Antifungal activity against Trichoderma viride MTCC 1107 assessed as zone of inhibition at 20 uM after 48 hrs by disc diffusion method; assay type: functional; outline: as §2
[16] = system: Bacillus cereus; assay: Antimicrobial activity against Bacillus cereus MTCC 7350 assessed as diameter of inhibition zone at 40 uM after 24 hrs by Kirby -Baur disc diffusion method; assay type: functional; outline: as §3
[17] = system: Trichoderma viride; assay: Antifungal activity against Trichoderma viride MTCC 1107 assessed as zone of inhibition at 80 uM after 48 hrs by disc diffusion method; assay type: functional; conditions: MTCC 1107, 48 h, read-out: IZ; outline: as §2
[18] = system: HeLa; assay: Cytotoxicity against human HeLa cells after 24 hrs by MTT assay; assay type: functional, cell-based; outline: as §1
[19] = system: Bacillus cereus; assay: Antimicrobial activity against Bacillus cereus MTCC 7350 after 24 hrs by broth micro serial dilution method; assay type: functional; conditions: MTCC 7350, 24 h; outline: as §4
[20] = system: Pseudomonas aeruginosa; assay: Antimicrobial activity against Pseudomonas aeruginosa ATCC 15499 assessed as diameter of inhibition zone at 80 uM after 24 hrs by Kirby -Baur disc diffusion method; assay type: functional; conditions: ATCC 15499, 24 h, read-out: DIZ; outline: as §3
[21] = system: Staphylococcus aureus; assay: Antimicrobial activity against Staphylococcus aureus ATCC 11632 assessed as diameter of inhibition zone at 20 uM after 24 hrs by Kirby -Baur disc diffusion method; assay type: functional; outline: as §3
[22] = system: Pseudomonas aeruginosa; assay: Antimicrobial activity against Pseudomonas aeruginosa ATCC 15499 after 24 hrs by broth micro serial dilution method; assay type: functional; conditions: ATCC 15499, 24 h; outline: as §4
[23] = system: HepG2; assay: Cytotoxicity against human HepG2 cells after 24 hrs by MTT assay; assay type: functional, cell-based; outline: as §1
[24] = system: Trichoderma viride; assay: Antifungal activity against Trichoderma viride MTCC 1107 assessed as zone of inhibition at 40 uM after 48 hrs by disc diffusion method; assay type: functional; conditions: MTCC 1107, 48 h, read-out: IZ; outline: as §2
[25] = system: Salmonella typhi; assay: Antimicrobial activity against Salmonella typhi ATCC 23564 assessed as diameter of inhibition zone at 20 uM after 24 hrs by Kirby -Baur disc diffusion method; assay type: functional, Salmonella enterica subsp. enterica serovar Typhi; conditions: Salmonella enterica, ATCC 23564, 24 h; read-out: DIZ
[26] = system: Aspergillus niger; assay: Antifungal activity against Aspergillus niger MTCC 1108 assessed as zone of inhibition at 80 uM after 48 hrs by disc diffusion method; assay type: functional; conditions: MTCC 1108, 48 h, read-out: IZ; outline: as §2
[27] = system: Escherichia coli; assay: Antimicrobial activity against Escherichia coli ATCC 35218 assessed as diameter of inhibition zone at 20 uM after 24 hrs by Kirby -Baur disc diffusion method; assay type: functional; outline: as §3
[28] = system: Bacillus cereus; assay: Antimicrobial activity against Bacillus cereus MTCC 7350 assessed as diameter of inhibition zone at 80 uM after 24 hrs by Kirby -Baur disc diffusion method; assay type: functional; conditions: MTCC 7350, 24 h, read-out: DIZ; outline: as §3
[29] = system: Curvularia lunata; assay: Antifungal activity against Curvularia lunata MTCC 581 after 48 hrs; assay type: functional; conditions: MTCC 581, 48 h
[30] = system: Curvularia lunata; assay: Antifungal activity against Curvularia lunata MTCC 581 assessed as zone of inhibition at 20 uM after 48 hrs by disc diffusion method; assay type: functional; outline: as §2
[31] = system: Staphylococcus aureus; assay: Antimicrobial activity against Staphylococcus aureus ATCC 11632 after 24 hrs by broth micro serial dilution method; assay type: functional; conditions: ATCC 11632, 24 h; outline: as §4
[32] = system: HCT-116; assay: Cytotoxicity against human HCT116 cells after 24 hrs by MTT assay; assay type: functional, cell-based; outline: as §1
[33] = system: Escherichia coli; assay: Antimicrobial activity against Escherichia coli ATCC 35218 assessed as diameter of inhibition zone at 80 uM after 24 hrs by Kirby -Baur disc diffusion method; assay type: functional; conditions: ATCC 35218, 24 h, read-out: DIZ; outline: as §3
[34] = system: Aspergillus niger; assay: Antifungal activity against Aspergillus niger MTCC 1108 assessed as zone of inhibition at 40 uM after 48 hrs by disc diffusion method; assay type: functional; outline: as §2
[35] = system: Salmonella typhi; assay: Antimicrobial activity against Salmonella typhi ATCC 23564 assessed as diameter of inhibition zone at 40 uM after 24 hrs by Kirby -Baur disc diffusion method; assay type: functional, Salmonella enterica subsp. enterica serovar Typhi; conditions: Salmonella enterica, ATCC 23564, 24 h; read-out: DIZ
[36] = system: Curvularia lunata; assay: Antifungal activity against Curvularia lunata MTCC 581 assessed as zone of inhibition at 80 uM after 48 hrs by disc diffusion method; assay type: functional; conditions: MTCC 581, 48 h, read-out: IZ; outline: as §2
[37] = system: Trichoderma viride; assay: Antifungal activity against Trichoderma viride MTCC 1107 after 48 hrs; assay type: functional; conditions: MTCC 1107, 48 h
[38] = system: Staphylococcus aureus; assay: Antimicrobial activity against Staphylococcus aureus ATCC 11632 assessed as diameter of inhibition zone at 80 uM after 24 hrs by Kirby -Baur disc diffusion method; assay type: functional; conditions: ATCC 11632, 24 h, read-out: DIZ; outline: as §3

COc1cc(/C=C/C(CC(/C=C/c2ccc(O)c(OC)c2)=N/c2ccc(S(N)(=O)=O)cc2)=N\c2ccc(S(N)(=O)=O)cc2)ccc1O
MIC [1]: 40 µM (≈ 27.1 µg/mL) | MIC [2]: inactive | IC50 [3]: > 100 µM | MIC [4]: > 80 µM | zone of inhibition at 80 µM [5]: 16 mm | inhibition in vivo at 200 mg/kg [6]: 12.9% | inhibition zone (IZ) [7]: inactive | inhibition zone (IZ) [8]: inactive | zone of inhibition at 40 µM [9]: 10 mm | diameter of the inhibition zone (DIZ) [10]: inactive | zone of inhibition at 20 µM [11]: 9 mm | inhibition zone (IZ) [12]: inactive | MIC [13]: 40 µM (≈ 27.1 µg/mL) | zone of inhibition at 40 µM [14]: 11 mm | inhibition zone (IZ) [15]: inactive | diameter of the inhibition zone (DIZ) [16]: inactive | zone of inhibition at 80 µM [17]: 11 mm | IC50 [18]: 100 µM | MIC [19]: 40 µM (≈ 27.1 µg/mL) | zone of inhibition at 80 µM [20]: 18 mm | diameter of the inhibition zone (DIZ) [21]: inactive | MIC [22]: 40 µM (≈ 27.1 µg/mL) | IC50 [23]: > 100 µM | zone of inhibition at 40 µM [24]: 10 mm | zone of inhibition at 20 µM [25]: 9 mm | zone of inhibition at 80 µM [26]: 9 mm | diameter of the inhibition zone (DIZ) [27]: inactive | zone of inhibition at 80 µM [28]: 11 mm | MIC [29]: > 80 µM | inhibition zone (IZ) [30]: inactive | MIC [31]: > 80 µM | IC50 [32]: 100 µM | zone of inhibition at 80 µM [33]: 12 mm | inhibition zone (IZ) [34]: inactive | zone of inhibition at 40 µM [35]: 11 mm | zone of inhibition at 80 µM [36]: 9 mm | MIC [37]: 40 µM (≈ 27.1 µg/mL) | zone of inhibition at 80 µM [38]: 10 mm
